Results from ChEMBL document CHEMBL3994593, “Diterpenoids of the Cassane Type from Caesalpinia decapetala” (J Nat Prod, 2016).

Assays:
Type in all cases: functional, cell-based
Panc02 = test: Cytotoxicity against mouse Panc02 cells assessed as reduction in cell viability after 48 hrs by MTT assay; conditions: Panc02, 48 h
How it was run: (§1)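 Cells grown in RPMI 1640 with 10% FBS, penicillin/streptomycin, at 37 °C, 5% CO2. Seeded at 5000 cells/well, compounds added after 24 h, then 48 h incubation; MTT formazan read at 570 nm. Five concentrations (50, 25, 10, 2.5, 1 μM), 0.5% DMSO final, triplicate experiments; IC50 as mean ± SEM. Gemcitabine and cisplatin as positive controls.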

B16 = test: Cytotoxicity against mouse B16 cells assessed as reduction in cell viability after 48 hrs by MTT assay; conditions: B16, 48 h; how it was run: as §1
B-cell = test: Cytotoxicity against LPS-stimulated Balb/c mouse B cells assessed as reduction in cell viability after 48 hrs by MTT assay
How it was run: (§2)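 Splenocytes from three male Balb/c mice (4−6 weeks); T and B cells enriched on nylon-wool column, stimulated with 5 μg/mL ConA (T) or 10 μg/mL LPS (B). Then handled as the tumor-cell MTT assay: 48 h exposure, 570 nm read, five concentrations 1–50 μM, 0.5% DMSO final, triplicate. Cyclosporin A and mycophenolate mofetil as positive controls.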

T-cell = test: Cytotoxicity against ConA-stimulated Balb/c mouse T cells assessed as reduction in cell viability after 48 hrs by MTT assay; how it was run: as §2
A2780 = test: Cytotoxicity against human A2780 cells assessed as reduction in cell viability after 48 hrs by MTT assay; conditions: A2780, 48 h; how it was run: as §1
SW1990 = test: Cytotoxicity against human SW1990 cells assessed as reduction in cell viability after 48 hrs by MTT assay; conditions: SW1990, 48 h; how it was run: as §1
HepG2 = test: Cytotoxicity against human HepG2 cells assessed as reduction in cell viability after 48 hrs by MTT assay; conditions: HepG2, 48 h; how it was run: as §1

Row | SMILES | IC50 (Panc02) | IC50 (B16) | IC50 (B-cell) | IC50 (T-cell) | IC50 (A2780) | IC50 (SW1990) | IC50 (HepG2)
1 | COC(=O)[C@]1(C)CCC[C@]23C(O)O[C@H](C[C@H]4[C@@H](C)c5ccoc5C[C@@H]42)[C@H]31 (some centres not stated) | > 10 µM | > 10 µM | > 10 µM | > 10 µM | > 10 µM |  | 
2 | COC(=O)[C@@]1(C)[C@@H]2CC[C@@H]3[C@@H]4[C@@H](OC[C@@]42CC[C@@H]1O)c1occc1[C@@H]3C | > 10 µM | > 10 µM | > 10 µM | > 10 µM | > 10 µM | 2.9 to 8.9 µM | 
3 | COC(=O)[C@]1(C)[C@@H](O)CC[C@@]23C(=O)O[C@H]4c5occc5[C@H](C)[C@H](CC[C@@H]12)[C@H]43 | > 10 µM | > 10 µM | > 10 µM | > 10 µM | > 10 µM | 2.9 to 8.9 µM | 
4 | COC(=O)[C@]1(C)CCC[C@]23CO[C@H]4c5occc5[C@H](C)[C@@H]([C@H]42)[C@@H](OC(C)=O)C[C@H]31 | > 10 µM | > 10 µM | > 10 µM | > 10 µM | > 10 µM |  | 
5 | COC(=O)[C@]1(C)CCC[C@@]2(COC(C)=O)[C@H]1[C@H](O)C[C@H]1[C@@H](C)C3=CC(=O)O[C@]3(OC)C[C@@H]12 | > 10 µM | > 10 µM | > 10 µM | > 10 µM | > 10 µM |  | 
6 | COC(=O)[C@]1(C)CCC[C@@]2(COC(C)=O)[C@H]1[C@H](O)C[C@H]1[C@@H](C)c3ccoc3C[C@@H]12 | > 10 µM | > 10 µM | > 10 µM | > 10 µM | > 10 µM | 2.9 to 8.9 µM | 3.9 µM
7 | C=C1CC[C@@H]2[C@](C)(CCC[C@]2(C)C(=O)O)[C@H]1CC(=O)/C(C)=C/CO | > 10 µM | > 10 µM | > 10 µM | > 10 µM | > 10 µM |  | 
8 | COC(=O)[C@]1(C)[C@@H](OC(C)=O)CC[C@@]23C(=O)O[C@H]4c5occc5[C@H](C)[C@H](CC[C@@H]12)[C@H]43 | > 10 µM | > 10 µM | > 10 µM | > 10 µM | > 10 µM |  | 
9 | COC(=O)[C@]1(C)[C@@H](OC(C)=O)CC[C@@]23CO[C@H]4c5occc5[C@H](C)[C@H](CC[C@H]21)[C@H]43 | > 10 µM | > 10 µM | > 10 µM | > 10 µM | > 10 µM |  | 
10 | COC(=O)[C@]1(C)CCC[C@]23CO[C@H]4c5occc5[C@H](C)[C@@H]([C@H]42)[C@@H](O)C[C@H]31 | > 10 µM | > 10 µM | > 10 µM | > 10 µM | > 10 µM | 2.9 to 8.9 µM | 
11 | COC(=O)[C@@]1(C)[C@@H](OC(C)=O)CC[C@]2(C(=O)O)[C@H]3Cc4occc4[C@H](C)[C@@H]3CC[C@@H]12 | > 10 µM | > 10 µM | > 10 µM | > 10 µM | > 10 µM |  | 
12 | COC(=O)[C@]1(C)CCC[C@]2(COC(C)=O)c3cc4occc4c(C)c3C[C@@H](OC(C)=O)[C@H]21 | > 10 µM | > 10 µM | > 10 µM | > 10 µM | > 10 µM | 2.9 to 8.9 µM | 
13 | C=C1CC[C@@H]2[C@](C)(CCC[C@]2(C)C(=O)O)[C@H]1/C=C/C(C)=O | > 10 µM | > 10 µM | > 10 µM | > 10 µM | > 10 µM |  | 
14 | Nc1ccn([C@@H]2O[C@H](CO)[C@@H](O)C2(F)F)c(=O)n1 [GEMCITABINE] |  |  |  |  |  | 2.3 µM | 
